HCV NS3 hel inh: inhibitors of Hepatitis C virus NS3 helicase | NS3 helicase DNA unwinding, Cy5 molecular beacon fluorescence | inhibition, % at 10.9 µM | 290,000 compounds, 0.56% hits | AID 1800;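 active = inhibition above the mean of all tested compounds plus 3 SD, set per campaign, cut at about 35% in these data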;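 note: 0% = DMSO wells and 100% = thioflavine S control wells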
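System: HCV NS3 helicase fragment; control set: DMSO and thioflavine S; technique: Cy5 fluorescence at 0 and 60 min, beacon hairpin quenching; reagent: beacon DNA duplex substrate plus ATP; replicates: singlicate; schedule: 1 h reaction at 25 °C, ATP-initiated; medium: MOPS buffer pH 6.5 with MgCl2, DTT, Tween20, BSA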
PABP polyA inh: PABP-poly(A) binding inhibition; inhibition, % at 35 µM; AID 2014; P11940; PABP-poly(A) RNA binding, fluorescence polarization; 290,000 compounds, 1% hits;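 note: calls also rest on retests at 20 µM and on dose response follow-up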
Target sequence (P11940 whole entry, looked up): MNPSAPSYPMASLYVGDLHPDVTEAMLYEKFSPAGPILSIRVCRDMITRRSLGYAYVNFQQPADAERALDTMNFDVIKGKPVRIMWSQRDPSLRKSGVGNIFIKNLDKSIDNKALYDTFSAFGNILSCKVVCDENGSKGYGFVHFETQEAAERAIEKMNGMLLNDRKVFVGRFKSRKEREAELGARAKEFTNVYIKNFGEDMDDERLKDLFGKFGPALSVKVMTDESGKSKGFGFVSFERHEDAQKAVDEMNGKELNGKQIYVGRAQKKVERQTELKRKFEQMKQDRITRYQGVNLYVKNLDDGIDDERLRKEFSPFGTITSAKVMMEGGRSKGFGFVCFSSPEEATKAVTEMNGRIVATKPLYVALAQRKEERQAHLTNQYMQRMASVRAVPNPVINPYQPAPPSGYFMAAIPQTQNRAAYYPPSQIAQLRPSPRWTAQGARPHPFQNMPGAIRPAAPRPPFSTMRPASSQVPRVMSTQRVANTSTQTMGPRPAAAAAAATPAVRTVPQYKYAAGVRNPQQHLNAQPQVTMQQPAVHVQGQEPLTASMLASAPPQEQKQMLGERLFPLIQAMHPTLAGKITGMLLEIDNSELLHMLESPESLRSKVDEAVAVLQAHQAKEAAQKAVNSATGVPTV
HCV core dimer: HCV core protein dimerization inhibition; inhibition, % at 5 µM; 300,000 compounds, 0.33% hits; TR-FRET GST/Flag-core106 dimerization, 1536-well;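 active = inhibition above the mean of all tested compounds plus 3 SD, set per screening campaign, cut at about 45% in these data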
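test system = GST/Flag-tagged HCV core106 proteins | probe or stimulus = Eu donor and XL665 acceptor anti-tag antibodies | times = compound-protein-antibody incubation 4 h at 22.5 °C | signal = TR-FRET, excitation 340 nm, emission 617 and 671 nm | measure = percent inhibition of core106 dimerization signal | controls = wells lacking GST-core106 and wells with excess unlabelled core106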
eIF4H inh: inhibitors of RNA binding by human eIF4H; 290,000 compounds, 0.94% hits; eIF4H fluorescence polarization binding assay; inhibition, % at 35 µM; Q15056;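 note: calls also rest on retests at 20 µM and on dose response follow-up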
MLLE-PAM2 inh: blocks PAM2 peptide binding to the PABP1 MLLE domain | GST-MLLE / FITC-PAM2 fluorescence polarization | inhibition, % at 20 µM | 360,000 compounds, 0.36% hits; in the data active = inhibition above about 35%, passing the limit was not always enough;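 note: plate controls were DMSO wells with GST-MLLE for no effect and wells lacking GST-MLLE protein for full effect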
DNA FID counter-1: fluorescent intercalator displacement, NS3 helicase counter-screen; DNA fluorescent intercalator displacement, fluorescence; 290,000 compounds, 0.17% hits; inhibition, % at 7.9 µM; in the data active = inhibition above about 37%;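 note: 0% = vehicle and 100% = reference compound; higher means more ethidium bromide displaced from hairpin DNA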
NS3 hel confirm: confirmation of Hepatitis C virus NS3 helicase inhibitors | inhibition, % at 10.9 µM | 1,600 compounds, 31% hits | shares compounds with HCV NS3 hel inh | NS3 helicase DNA unwinding, Cy5 molecular beacon fluorescence;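 active = inhibition above the mean of all tested compounds plus 3 SD, cutoff set per campaign, cut at about 36% in these data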
DNA FID counter-2: intercalator displacement, NS3 helicase counter-screen; shares compounds with HCV NS3 hel inh; AID 1945; inhibition, % at 7.9 µM; 1,600 compounds, 4% hits; DNA fluorescent intercalator displacement, fluorescence; in the data active = inhibition above about 37%;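 note: 0% = vehicle and 100% = reference compound; higher means more displacement of ethidium bromide from the DNA hairpin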
Starred values were filed as active, the others as inactive. Most compounds without a hit are left out; they make up all but 2% or so of the library. Unless noted, the rule behind the calls is not given here.

Results for COc1ccccc1NC(=O)C1CC(C(C)C)OC1=O (centres undefined) ?
HCV core dimer: 2.0; MLLE-PAM2 inh: -9.0

What do the screens show for `CCOC(=O)/C=C/C(=O)OCc1csc(CC(=O)Nc2ccccc2C)n1`?
HCV NS3 hel inh: 38.1*; PABP polyA inh: 3.1; HCV core dimer: -13.0; eIF4H inh: -0.2; MLLE-PAM2 inh: -12.5; DNA FID counter-1: -39.2; NS3 hel confirm: -19.0; DNA FID counter-2: -24.7

What do the screens show for `CCOc1ccc(NC(=S)N2CCN(S(C)(=O)=O)CC2)cc1`?
HCV NS3 hel inh: -1.8; PABP polyA inh: 0.0; eIF4H inh: 9.1; MLLE-PAM2 inh: -33.0; DNA FID counter-1: -7.0

What do the screens show for `CCCOc1cccc(C2C(C(=O)c3ccc(C)o3)=C(O)C(=O)N2c2nc(C)c(C(C)=O)s2)c1` (centres undefined)?
HCV NS3 hel inh: 17.6; PABP polyA inh: 0.5; HCV core dimer: -30.9; eIF4H inh: 1.1; MLLE-PAM2 inh: -47.4; DNA FID counter-1: -36.8

What do the screens show for `O=C(CNC(=O)Cc1ccccc1)N=Nc1c(O)[nH]c2ccccc12`?
HCV NS3 hel inh: 11.0; PABP polyA inh: 6.2; HCV core dimer: -11.5; eIF4H inh: 2.7; MLLE-PAM2 inh: 5.6; DNA FID counter-1: -6.3

Results for O=C1/C(=C/c2cccs2)SC(=S)N1NS(=O)(=O)c1ccccc1 ?
HCV NS3 hel inh: 7.8; PABP polyA inh: 12.0; HCV core dimer: 3.6; eIF4H inh: -9.1; MLLE-PAM2 inh: -16.7; DNA FID counter-1: -19.9

Results for CCc1ccc(/C=C2\Oc3c(ccc(O)c3CN3CCN(CCO)CC3)C2=O)cc1 ?
HCV NS3 hel inh: 50.5*; PABP polyA inh: inconclusive; HCV core dimer: -5.2; eIF4H inh: inconclusive; MLLE-PAM2 inh: -12.0; DNA FID counter-1: 9.6; NS3 hel confirm: -13.5; DNA FID counter-2: 31.6

Results for Cc1cc(C)cc(NC(=O)c2ccc(NC3=NC4CS(=O)(=O)CC4S3)cc2)c1 (centres undefined) ?
HCV NS3 hel inh: -1.6; PABP polyA inh: -9.1; HCV core dimer: -9.3; eIF4H inh: -12.8; MLLE-PAM2 inh: -106.7; DNA FID counter-1: -15.7

How did CCCCOc1ccc(C(=O)Nc2ccc(S(=O)(=O)Nc3onc(C)c3C)cc2)cc1 do in these assays?
HCV NS3 hel inh: 40.5*; PABP polyA inh: 5.0; HCV core dimer: 19.1; eIF4H inh: -1.5; MLLE-PAM2 inh: -4.9; DNA FID counter-1: -15.3; NS3 hel confirm: 53.8*; DNA FID counter-2: -21.0

How did O=C(Nc1cccc(-n2cnnn2)c1)c1ccccc1Br do in these assays?
HCV NS3 hel inh: 53.2*; PABP polyA inh: 3.6; HCV core dimer: -6.7; eIF4H inh: -7.6; MLLE-PAM2 inh: 2.7; DNA FID counter-1: -2.8; NS3 hel confirm: -9.2; DNA FID counter-2: 4.1

How did O=C(CC(SCc1ccco1)c1ccc(O)cc1)c1cccs1 (centres undefined) do in these assays?
HCV NS3 hel inh: 69.2*; PABP polyA inh: 17.2; HCV core dimer: 1.2; eIF4H inh: -3.8; MLLE-PAM2 inh: 27.6; DNA FID counter-1: 2.9; NS3 hel confirm: -0.2; DNA FID counter-2: -11.1

How did Cn1c2ccccc2c2cc([N+](=O)[O-])ccc21 do in these assays?
HCV NS3 hel inh: -1.4; PABP polyA inh: 7.7; HCV core dimer: 2.4; eIF4H inh: -5.7; MLLE-PAM2 inh: -14.0; DNA FID counter-1: 6.7

How did Cc1ccsc1/C=C1/CN(C)Cc2c1nc1ccccc1c2C(=O)O do in these assays?
HCV NS3 hel inh: -13.4; PABP polyA inh: 29.1; HCV core dimer: -4.5; eIF4H inh: 27.3; MLLE-PAM2 inh: 9.5; DNA FID counter-1: -7.8

How did CN1CCN(C(=S)C(=O)Nc2ccc(Br)cc2)CC1 do in these assays?
HCV NS3 hel inh: 7.7; PABP polyA inh: -4.5; HCV core dimer: 0.2; eIF4H inh: 1.3; MLLE-PAM2 inh: 2.8; DNA FID counter-1: 5.3

How did CC(=O)Nc1ccc(-c2ccc3nnc(C)n3n2)cc1 do in these assays?
HCV NS3 hel inh: 4.7; PABP polyA inh: -6.6; HCV core dimer: 0.6; eIF4H inh: -8.8; MLLE-PAM2 inh: 14.7; DNA FID counter-1: 3.2

Results for Cc1c(CC(=O)O)c(=O)oc2cc(OCc3ccc(F)cc3Cl)ccc12 ?
HCV NS3 hel inh: 47.7*; PABP polyA inh: 6.7; HCV core dimer: -1.2; eIF4H inh: 3.9; MLLE-PAM2 inh: 10.6; DNA FID counter-1: -27.5; NS3 hel confirm: 50.6*; DNA FID counter-2: -12.4

What do the screens show for `CN(C)CCCn1c(N)c(C#N)c2nc3ccccc3nc21`?
HCV NS3 hel inh: 11.9; PABP polyA inh: inconclusive; HCV core dimer: 5.7; eIF4H inh: inconclusive; MLLE-PAM2 inh: 66.8; DNA FID counter-1: -6.4

What do the screens show for `CCOc1ccc(NC(=O)CCc2c(C)nn(-c3ccc(N4CCCCC4)nn3)c2C)cc1`?
HCV NS3 hel inh: -24.7; PABP polyA inh: 3.3; HCV core dimer: 9.3; eIF4H inh: -3.6; MLLE-PAM2 inh: 8.1; DNA FID counter-1: -47.9

How did Nc1c(S(=O)(=O)O)cc(NC(=O)c2ccccc2)c2c1C(=O)c1ccccc1C2=O do in these assays?
HCV NS3 hel inh: 80.8*; PABP polyA inh: 112.1*; HCV core dimer: -13.5; eIF4H inh: inconclusive; MLLE-PAM2 inh: 17.2; DNA FID counter-1: 34.1; NS3 hel confirm: 65.7*; DNA FID counter-2: 60.6*

What do the screens show for `Cc1ccccc1NC(=S)NCCSc1ccc(Cl)cc1`?
HCV NS3 hel inh: 78.3*; PABP polyA inh: 21.1; HCV core dimer: 1.2; eIF4H inh: -4.2; MLLE-PAM2 inh: -29.2; DNA FID counter-1: 48.8*; NS3 hel confirm: 6.1; DNA FID counter-2: -0.8

How did O=C(c1ccc(F)cc1Cl)N1CCN(S(=O)(=O)c2cccs2)CC1 do in these assays?
HCV NS3 hel inh: -6.2; PABP polyA inh: -7.5; HCV core dimer: 15.3; eIF4H inh: -6.7; MLLE-PAM2 inh: -2.0; DNA FID counter-1: -14.8

Results for COc1cc(/C=C/C(=O)c2ccc3c(c2)OCCO3)cc(Br)c1OCC(=O)N(C)C ?
HCV NS3 hel inh: -14.4; PABP polyA inh: 1.0; HCV core dimer: 10.4; eIF4H inh: 4.9; MLLE-PAM2 inh: -28.0; DNA FID counter-1: -37.2

How did Cc1nn(CCc2nc(-c3ccco3)cs2)c2[nH]c(=O)cc(C(F)(F)F)c12 do in these assays?
HCV NS3 hel inh: 46.0*; PABP polyA inh: 58.4*; HCV core dimer: 14.8; eIF4H inh: 45.4*; MLLE-PAM2 inh: 27.8; DNA FID counter-1: -16.6; NS3 hel confirm: 71.5*; DNA FID counter-2: -11.2

What do the screens show for `Cc1cc(C)c2c(=O)n3c(nc2c1)C(CC(C)C)NC(=O)c1cccnc1-3` (centres undefined)?
MLLE-PAM2 inh: 6.8

What do the screens show for `O=C1N=c2ccccc2=C1c1sc(NS(=O)(=O)c2ccccc2)nc1O`?
HCV NS3 hel inh: 24.9; PABP polyA inh: 7.4; HCV core dimer: -1.7; eIF4H inh: 2.7; MLLE-PAM2 inh: 27.5; DNA FID counter-1: -12.1
